Measured values reported in ChEMBL document CHEMBL1240345 (Nat Chem Biol, 2009).
One block for each compound: values may come before it. Active and inactive are the calls of the source. No cut-off for these calls is given here.

Assays:
[1] = target: T1, Dual specificity protein phosphatase 1 (Homo sapiens) (UniProt P28562); assay: Inhibition of Myc-tagged human Dusp1 expressed in TPA-induced human HeLa cells assessed as decrease in dephosphorylation of pERK measured at 100 uM by immunostaining; format: cell-based
T1 sequence (whole entry): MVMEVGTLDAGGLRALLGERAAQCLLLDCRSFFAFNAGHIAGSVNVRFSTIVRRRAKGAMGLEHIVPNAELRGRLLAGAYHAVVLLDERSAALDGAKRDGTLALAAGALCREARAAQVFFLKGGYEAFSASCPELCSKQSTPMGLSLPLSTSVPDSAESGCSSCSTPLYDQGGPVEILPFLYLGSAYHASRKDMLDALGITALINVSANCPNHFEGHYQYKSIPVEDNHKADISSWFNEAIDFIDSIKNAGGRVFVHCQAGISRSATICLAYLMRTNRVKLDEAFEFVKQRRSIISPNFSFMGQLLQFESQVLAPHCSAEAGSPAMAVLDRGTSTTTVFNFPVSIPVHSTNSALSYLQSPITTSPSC

[2] = target: T2, Dual specificity protein phosphatase 6 (Homo sapiens) (UniProt Q16828); assay: Inhibition of Myc-tagged human Dusp6 expressed in TPA-induced human HeLa cells assessed as decrease in dephosphorylation of pERK measured at 100 uM by immunostaining; format: cell-based
T2 sequence (whole entry): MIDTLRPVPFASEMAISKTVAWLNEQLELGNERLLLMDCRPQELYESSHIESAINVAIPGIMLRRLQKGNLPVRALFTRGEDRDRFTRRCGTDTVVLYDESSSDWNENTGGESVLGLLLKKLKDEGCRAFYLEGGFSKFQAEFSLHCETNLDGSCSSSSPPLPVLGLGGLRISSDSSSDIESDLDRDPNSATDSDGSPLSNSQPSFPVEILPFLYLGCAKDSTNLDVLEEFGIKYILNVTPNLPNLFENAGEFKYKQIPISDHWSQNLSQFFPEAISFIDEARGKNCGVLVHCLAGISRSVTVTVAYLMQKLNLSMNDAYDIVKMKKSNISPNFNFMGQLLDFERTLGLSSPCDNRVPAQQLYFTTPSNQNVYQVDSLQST

Danio rerio [3] = organism: Danio rerio; assay: Inhibition of dusp7 gene expression in Tg(dusp:EGFP)pt6 zebrafish embryos; format: functional; details: Embryo
[4] = target: T2, Dual specificity protein phosphatase 6 (Homo sapiens); assay: Inhibition of Dusp6 in Tg(dusp:EGFP)pt6 zebrafish embryo assessed as reduction in scl gene expression; details: concentration not given here
[5] = Increase in transcription factor nkx2.5 gene in Tg(dusp:EGFP)pt6 zebrafish embryo anterior lateral plate mesoderm; format: functional, Danio rerio
[6] = target: T2, Dual specificity protein phosphatase 6 (Homo sapiens); assay: Inhibition of Dusp6 in Tg(dusp:EGFP)pt6 zebrafish assessed as increase in il17rd gene expression at 10 uM by RT-PCR
[7] = target: T2, Dual specificity protein phosphatase 6 (Homo sapiens); assay: Inhibition of Dusp6 in 1-somite stage Tg(dusp:EGFP)pt6 zebrafish assessed as increase in dusp6 FGF target gene expression in rhombomere 4 at 10 uM by RT-PCR
Danio rerio [8] = organism: Danio rerio; assay: Increase in cardiac myl7 expression in 18-somite stage Tg(dusp:EGFP)pt6 zebrafish embryo
[9] = target: T2, Dual specificity protein phosphatase 6 (Homo sapiens); assay: Inhibition of Dusp6 in 1-somite stage Tg(dusp:EGFP)pt6 zebrafish assessed as increase in dusp6 FGF target gene expression in tailbud at 10 uM by RT-PCR
Danio rerio [10] = organism: Danio rerio; assay: Increase in cardiac cmlc2 expression in 18-somite stage Tg(dusp:EGFP)pt6 zebrafish embryo
[11] = target: T3, M-phase inducer phosphatase 2 (Homo sapiens, UniProt P30305); assay: Inhibition of Cdc25B
T3 sequence (P30305 whole entry): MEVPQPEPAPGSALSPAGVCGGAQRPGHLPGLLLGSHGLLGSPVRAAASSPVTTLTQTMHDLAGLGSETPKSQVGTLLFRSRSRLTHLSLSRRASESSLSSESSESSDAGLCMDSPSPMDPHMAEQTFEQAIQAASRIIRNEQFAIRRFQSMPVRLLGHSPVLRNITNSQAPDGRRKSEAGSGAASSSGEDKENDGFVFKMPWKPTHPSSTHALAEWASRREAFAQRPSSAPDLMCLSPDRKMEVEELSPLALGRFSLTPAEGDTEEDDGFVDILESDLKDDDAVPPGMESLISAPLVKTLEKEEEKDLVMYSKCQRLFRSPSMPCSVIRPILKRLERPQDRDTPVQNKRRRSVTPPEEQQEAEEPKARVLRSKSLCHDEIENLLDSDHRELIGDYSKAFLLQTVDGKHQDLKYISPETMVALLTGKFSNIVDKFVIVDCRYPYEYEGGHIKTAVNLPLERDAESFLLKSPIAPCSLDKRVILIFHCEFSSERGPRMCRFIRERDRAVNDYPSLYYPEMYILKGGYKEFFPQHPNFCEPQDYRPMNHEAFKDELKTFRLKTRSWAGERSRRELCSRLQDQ

[12] = target: T2, Dual specificity protein phosphatase 6 (Homo sapiens); assay: Inhibition of Dusp6 in 1-somite stage Tg(dusp:EGFP)pt6 zebrafish assessed as increase in dusp6 FGF target gene expression in mid-hindbrain boundary at 10 uM by RT-PCR
[13] = target: T2, Dual specificity protein phosphatase 6 (Homo sapiens); assay: Inhibition of Dusp6 in Tg(dusp:EGFP)pt6 zebrafish embryo assessed as reduction in etv2 gene expression
[14] = target: T2, Dual specificity protein phosphatase 6 (Homo sapiens); assay: Inhibition of Dusp6 in 10-somite stage Tg(dusp:EGFP)pt6 zebrafish assessed as increase in dusp6 FGF target gene expression in rhombomere 4 at 10 uM by RT-PCR
[15] = Increase in transcription factor gata4 gene in Tg(dusp:EGFP)pt6 zebrafish embryo anterior lateral plate mesoderm; format: functional, Danio rerio
[16] = target: T2, Dual specificity protein phosphatase 6 (Homo sapiens); assay: Inhibition of Dusp6 in Tg(dusp:EGFP)pt6 zebrafish assessed as increase in FGF-signaling mediated d2EGFP fluorescence at 10 uM after 2 hrs
In short: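 Tg(dusp6:EGFP)pt6 embryos from natural crosses were raised at 28.5°C to 24 hpf, then placed five per well in E3. Compound was added at 10 μM in 0.5% DMSO, with 0.5% DMSO as vehicle control. d2EGFP intensity was scored visually against vehicle-treated embryos. Assays were run three times, and at least four of five embryos had to share the phenotype.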

Danio rerio [17] = organism: Danio rerio; assay: Inhibition of dusp5 gene expression in Tg(dusp:EGFP)pt6 zebrafish embryos; format: functional; details: Embryo
[18] = target: T2, Dual specificity protein phosphatase 6 (Homo sapiens); assay: Inhibition of Dusp6 in 1-cell stage Tg(dusp:EGFP)pt6 zebrafish embryos injected with spry4 mRNA assessed as sef gene expression restoring at 5 uM
In short: (§1)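 Embryos were injected at the 1-2 cell stage with 500 pg of spry4 or XFD mRNA. They were exposed to 5 μM compound at the 1000-cell stage and fixed at shield stage. sef expression was then assessed by in situ hybridization.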

Danio rerio [19] = organism: Danio rerio; assay: Inhibition of dusp22a gene expression in Tg(dusp:EGFP)pt6 zebrafish embryos; format: functional; details: Embryo
[20] = target: T4, Dual specificity protein phosphatase 6 (Homo sapiens, UniProt Q16828); assay: Inhibition of Myc-tagged human Dusp6 expressed in TPA-induced human HeLa cells assessed as decrease in dephosphorylation of pERK measured by immunostaining; format: cell-based
T4 sequence (Q16828 whole entry): T2 sequence (whole entry)
In short: (§2)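 HeLa cells (2,000 per collagen-coated well; DMEM, 10% FBS, 37°C, 5% CO2) were transfected with human c-Myc-Dusp1 or c-Myc-Dusp6. After 20 h, quadruplicate wells received ten two-fold concentrations of compound for 15 min, then TPA (500 ng/ml) for 15 min. Cells were fixed and immunostained for pERK and c-Myc, and 1000 Myc-gated cells were imaged. pERK restoration was expressed as Kolmogorov-Smirnov values normalized to vehicle-treated transfected wells. Six independent experiments were run.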

[21] = target: T2, Dual specificity protein phosphatase 6 (Homo sapiens); assay: Inhibition of Dusp6 in Tg(dusp:EGFP)pt6 zebrafish assessed as increase in engrailed 2b in prospective mid-hindbrain boundary at 10 uM by RT-PCR
Danio rerio [22] = organism: Danio rerio; assay: Increase in cardiac hand2 expression in 10-somite stage Tg(dusp:EGFP)pt6 zebrafish embryo; format: functional
Danio rerio [23] = organism: Danio rerio; assay: Induction of cardiac tissue expansion in larval stage Tg(dusp:EGFP)pt6 zebrafish embryo after 8 hrs; format: functional, tissue-based
[24] = target: T2, Dual specificity protein phosphatase 6 (Homo sapiens); assay: Inhibition of Dusp6 in 1-cell stage Tg(dusp:EGFP)pt6 zebrafish embryos injected with XFD mRNA assessed as sef gene expression restoring at 5 uM; in short: as §1
[25] = target: Dual specificity protein phosphatase 3 (Homo sapiens, UniProt P51452); assay: Inhibition of Dusp3/VHR
[26] = target: T2, Dual specificity protein phosphatase 6 (Homo sapiens); assay: Inhibition of Dusp6 basal phosphatase activity using 3-o-methylfluoro-rescein phosphate substrate
In short: (§3)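 Recombinant Dusp6 activity was followed as dephosphorylation of the small-molecule substrate 3-O-methylfluorescein phosphate, with or without ERK2 present to stimulate catalysis.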

[27] = target: T2, Dual specificity protein phosphatase 6 (Homo sapiens); assay: Inhibition of Dusp6 in Tg(dusp:EGFP)pt6 zebrafish assessed as increase in spry4 gene expression at 10 uM by RT-PCR
[28] = target: T5, Dual specificity protein phosphatase 5 (Homo sapiens) (UniProt Q16690); assay: Inhibition of Dusp5
T5 sequence (whole entry): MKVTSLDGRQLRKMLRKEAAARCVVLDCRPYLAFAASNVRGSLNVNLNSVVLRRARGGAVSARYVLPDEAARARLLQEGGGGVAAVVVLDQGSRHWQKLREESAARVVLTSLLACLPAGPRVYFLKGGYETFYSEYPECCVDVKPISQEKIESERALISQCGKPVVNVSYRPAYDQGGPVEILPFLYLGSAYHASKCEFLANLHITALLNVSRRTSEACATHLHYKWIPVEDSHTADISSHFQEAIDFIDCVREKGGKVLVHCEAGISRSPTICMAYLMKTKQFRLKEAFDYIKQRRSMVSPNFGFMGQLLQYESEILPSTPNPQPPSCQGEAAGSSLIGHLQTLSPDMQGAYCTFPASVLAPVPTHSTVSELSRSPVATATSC

[29] = target: T2, Dual specificity protein phosphatase 6 (Homo sapiens); assay: Inhibition of […] in Tg(dusp:EGFP);ace mutant zebrafish assessed as increase in FGF-signaling mediated d2EGFP fluorescence in mid-hindbrain boundary at 10 uM after 2 hrs
[30] = target: T2, Dual specificity protein phosphatase 6 (Homo sapiens); assay: Inhibition of Dusp6 in 10-somite stage Tg(dusp:EGFP)pt6 zebrafish assessed as increase in dusp6 FGF target gene expression in mid-hindbrain boundary at 10 uM by RT-PCR
[31] = target: T2, Dual specificity protein phosphatase 6 (Homo sapiens); assay: Inhibition of Dusp6 in 10-somite stage Tg(dusp:EGFP)pt6 zebrafish assessed as increase in dusp6 FGF target gene expression in tailbud at 10 uM by RT-PCR
[32] = target: T2, Dual specificity protein phosphatase 6 (Homo sapiens); assay: Inhibition of Dusp6 basal phosphatase activity using 3-o-methylfluoro-rescein phosphate substrate at 10:1 enzyme to ERK protein ration; details: concentration not given here
[33] = target: T6, Dual specificity protein phosphatase 1 (Homo sapiens, UniProt P28562); assay: Inhibition of Myc-tagged human Dusp1 expressed in TPA-induced human HeLa cells assessed as decrease in dephosphorylation of pERK measured by immunostaining; format: cell-based; in short: as §2
T6 sequence (P28562 whole entry): T1 sequence (whole entry)

[34] = target: T7, Tyrosine-protein phosphatase non-receptor type 1 (Homo sapiens, UniProt P18031); assay: Inhibition of PTP1B
T7 sequence (P18031 whole entry): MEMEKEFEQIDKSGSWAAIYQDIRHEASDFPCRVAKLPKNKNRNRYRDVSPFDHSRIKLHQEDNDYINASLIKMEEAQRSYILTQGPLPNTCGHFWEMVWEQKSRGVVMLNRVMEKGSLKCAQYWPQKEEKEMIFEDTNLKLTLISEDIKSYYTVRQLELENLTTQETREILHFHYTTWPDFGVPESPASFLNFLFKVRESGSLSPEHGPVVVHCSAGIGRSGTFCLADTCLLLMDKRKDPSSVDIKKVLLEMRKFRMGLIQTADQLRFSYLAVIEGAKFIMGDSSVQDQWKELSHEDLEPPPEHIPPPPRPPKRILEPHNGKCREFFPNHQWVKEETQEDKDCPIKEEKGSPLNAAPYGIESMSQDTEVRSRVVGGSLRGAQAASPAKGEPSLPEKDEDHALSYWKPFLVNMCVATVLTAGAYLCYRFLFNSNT

[35] = target: T2, Dual specificity protein phosphatase 6 (Homo sapiens); assay: Inhibition of Dusp6 basal phosphatase activity using 3-o-methylfluoro-rescein phosphate substrate in presence of ERK protein; details: concentration not given here; in short: as §3
Danio rerio [36] = organism: Danio rerio; assay: Inhibition of dusp4 gene expression in Tg(dusp:EGFP)pt6 zebrafish embryos; format: functional; details: Embryo
Danio rerio [37] = organism: Danio rerio; assay: Inhibition of dusp1 gene expression in Tg(dusp:EGFP)pt6 zebrafish embryos; format: functional; details: Embryo

Chain of Dual specificity protein phosphatase 3 (P51452 whole entry): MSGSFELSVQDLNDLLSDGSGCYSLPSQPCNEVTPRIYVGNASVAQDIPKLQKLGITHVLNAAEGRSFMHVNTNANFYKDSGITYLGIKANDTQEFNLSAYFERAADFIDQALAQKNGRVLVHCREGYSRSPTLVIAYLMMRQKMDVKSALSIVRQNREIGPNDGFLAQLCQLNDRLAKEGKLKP

inhibition [1]: inactive
inhibition [2]: inactive
SMILES: O=C1CC(NC2CCCCC2)c2ccccc21 (stereo not drawn)

inhibition [4]: 93%
inhibition [6]: Active
inhibition [7]: Active
inhibition [9]: Active
IC50 [11]: Not Active
inhibition [12]: Active
inhibition [13]: Active
inhibition [14]: Active
inhibition [16]: Dose-dependent effect
inhibition [18]: inactive
IC50 [20]: 12.3 µM
inhibition [21]: Active
inhibition [24]: inactive
IC50 [25]: Not Active
inhibition [26]: inactive
inhibition [27]: Active
inhibition [28]: inactive
inhibition [29]: inactive
inhibition [30]: Active
inhibition [31]: Active
inhibition [32]: 30%
IC50 [33]: 11.5 µM
IC50 [34]: Not Active
inhibition [35]: 57%
inhibition [2]: Active
SMILES: O=C1/C(=C/c2ccccc2)C(NC2CCCCC2)c2ccccc21 (stereo not drawn)
inhibition (Danio rerio [3]): Active
Activity [5]: 91%
Activity (Danio rerio [8]): 81%
Activity (Danio rerio [10]): 81%
Activity [15]: 81%
inhibition (Danio rerio [17]): Active
inhibition (Danio rerio [19]): Active
Activity (Danio rerio [22]): 32%
Activity (Danio rerio [23]): Active
inhibition (Danio rerio [36]): Active
inhibition (Danio rerio [37]): Active
